XBP1 UPR activ: activators of adaptive arm of unfolded protein response (XBP1); AID 463104; 0.33% of 330,000 active; activation, % at 20 µM; CHO-XBP1 luciferase reporter, IRE1-XBP1 UPR activation, luminescence; percent of tunicamycin response, DMSO as zero;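 active = versus positive control, 20 µM dose yields 30% or more activation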;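 note: 100% = tunicamycin at 10 µg/mL and 0% = DMSO only wells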
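Material – CHO cell line with stable XBP1 luciferase reporter · Buffer or medium – F12 plus 10% FBS · Compound – single point, 20 µM final compound, 1% DMSO · Schedule – 16-18 h cell attachment at 37 °C, then 6 h compound exposure · Signal – Steady-Glo luminescence read · Benchmarks – high control tunicamycin 10 µg/mL final, low control DMSO vehicle only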
MC4R antagonist: antagonists of human melanocortin 4 receptor (MC4R); MC4R-expressing cells, MTII-stimulated cAMP, LANCE TR-FRET; inhibition, % at 6.5 µM; 0.48% of 360,000 active; AID 540295;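 active = inhibition above its plate's cutoff, the mean of tested wells on that plate plus 3 SD, cut at about 29% in these data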;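 note: 0% = Melanotan II alone and 100% = Melanotan II plus saturating MCL0020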
Target sequence (P32245 whole entry, looked up): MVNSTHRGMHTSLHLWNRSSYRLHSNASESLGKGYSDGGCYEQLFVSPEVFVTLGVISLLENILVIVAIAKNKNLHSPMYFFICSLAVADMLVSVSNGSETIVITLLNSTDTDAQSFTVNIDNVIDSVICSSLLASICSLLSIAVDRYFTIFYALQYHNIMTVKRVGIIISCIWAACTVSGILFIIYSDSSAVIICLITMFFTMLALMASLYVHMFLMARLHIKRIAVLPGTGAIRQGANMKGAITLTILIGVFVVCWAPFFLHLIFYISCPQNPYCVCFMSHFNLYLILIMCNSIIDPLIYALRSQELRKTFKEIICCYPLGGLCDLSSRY
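material = U2OS cells stably expressing human melanocortin 4 receptor (MC4R) | also added = Melanotan II challenge | dosing = single nominal compound dose of 6.5 µM | detection = TR-FRET with Eu-cAMP and labeled anti-cAMP, 671 nm | replication = singlicate | timing = compound 30 min, challenge 1 h, detection 1 h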
A1 inh: inhibitors of the anti-apoptotic protein A1, read as caspase activation. MEF A1-2A-BIM cells, Caspase-Glo 3/7 luminescence, 3 h; percent of clofoctol response, vehicle zero. caspase activation, % (test concentration not listed). 0.066% of 330,000 active. AID 2462;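 active = over half of replicate activation scores above 10%, or exactly half above 10 with the replicate mean above 10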
MC4R barr agon: activates human MC4R beta-arrestin recruitment | P32245 | U2OS MC4R beta-arrestin complementation, luminescence; percent of melanotan II response, DMSO zero | activation, % at 8.9 µM | 0.98% of 360,000 active;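 active = activation above a per-plate cutoff, the mean activation of sample wells on that plate plus 3 SD, cut at about 8% in these data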
UPR CHOP act: activators of apoptotic arm of unfolded protein response (CHOP) | activation, % at 10 µM | AID 449763 | 0.34% of 330,000 active | CHO-CHOP luciferase reporter, UPR activation, luminescence; percent of tunicamycin response over DMSO baseline;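 active = at 10 µM dose, activation of 40% or more, normalized to positive control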;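 note: 100% = tunicamycin at 10 µg/mL and 0% = DMSO alone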
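Dosing – one dose, 10 µM in 0.5% DMSO · System – CHO-CHOP cells, stable luciferase reporter of PERK-eIF2a-CHOP signalling · Input – 500 cells/well · Control set – tunicamycin 10 µg/mL final as positive, DMSO-only wells as negative · Timing – 6 h compound treatment, 37 °C · Measure – % activation vs tunicamycin · Technique – luminescence read with Steady-Glo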
cAMP nonselect: U2OS forskolin cAMP inhibition counter-screen; 26% of 1,600 active; inhibition, % at 6.5 µM; shares compounds with MC4R antagonist; parental U2OS, LANCE TR-FRET;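 active = mean inhibition over triplicates above the low-control well mean plus 3 SD, set per campaign, cut at about 13% in these data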;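 note: signal is single emission at 671 nm which falls as cellular cAMP rises; 0% = forskolin-stimulated wells and 100% = buffer without forskolin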
MC4R cAMP antag: human MC4R cAMP antagonism confirmation | shares compounds with MC4R antagonist | MC4R-expressing cells, MTII-stimulated cAMP, TR-FRET | inhibition, % at 6.5 µM | 27% of 1,600 active | AID 602195; in the data active = inhibition above about 29%;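 note: 0% = agonist stimulated wells alone and 100% = agonist stimulated wells plus saturating reference antagonist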
An asterisk follows results filed as active; · = not tested or not shown. Sampled rows, rich in hits. Any-hit rate of the full collection: about 2%.

SMILES | XBP1 UPR activ | MC4R antagonist | A1 inh | MC4R barr agon | UPR CHOP act | cAMP nonselect | MC4R cAMP antag
Cc1ccc(-c2nc(N/N=C/c3cccnc3)c3ccccc3n2)cc1 | 4.9 | 8.2 | -7.6 | 1.2 | 2.0 | · | ·
COc1cc(N=Nc2ccc(Br)cc2)cc(C=O)c1O | · | 34.0* | · | -2.1 | · | -4.9 | -4.5
CC(C)NC(=O)c1cc(C2CCCCN2C(=O)c2ccc(C#N)cc2)on1 (centres undefined) | · | 4.8 | · | 1.5 | · | · | ·
Cc1cccc(CS(=O)(=O)c2ncc(Cl)c(C(=O)NCc3ccccc3)n2)c1 | -9.9 | 52.3* | 0.9 | -5.0 | 84.3* | 27.4* | 57.2*
Cc1cc(O)c(C2=Nc3ccccc3SC(c3ccc(Cl)cc3)C2)c(=O)o1 (centres undefined) | 1.4 | 30.6* | -2.2 | -2.9 | 9.5 | 3.1 | 3.9
CCc1cc(-c2[nH]ncc2-c2nc3ccccc3n2C)c(O)cc1O | -0.8 | -14.1 | 0.1 | 2.3 | -0.6 | · | ·
O=C1C=C(c2ccccc2)C(=O)N1Nc1ccccc1 | -10.3 | 4.6 | -0.3 | 0.5 | -8.6 | · | ·
COC(=O)c1sc(N2C(=O)C(O)=C(C(=O)c3ccc(C)o3)C2c2ccc(OC)c(OC)c2)nc1C (centres undefined) | 3.9 | 187.9* | 0.7 | -2.8 | 0.6 | -0.1 | -16.4
COc1ccc(COc2cc(-c3cccc(OC)c3)nc3ccc(NC(=O)c4cccnc4)cc23)cc1 | -2.0 | 33.1* | -0.3 | -2.1 | 10.0 | 2.1 | 12.6
COc1ccc(-c2nc(NC(=O)c3ccc(OCC(=O)N4CCOCC4)c(OC)c3)sc2C)cc1 | -2.5 | 1.3 | 0.7 | 3.5 | 1.7 | · | ·
COc1ccc(C(C)(NC(C)=O)c2nc(-c3cccc(F)c3)cs2)cc1 (centres undefined) | · | 14.6 | · | 0.4 | · | · | ·
N#Cc1c([N+](=O)[O-])cc([N+](=O)[O-])cc1S(=O)(=O)Cc1ccccc1 | -9.2 | 87.5* | -0.9 | -5.6 | -9.9 | 34.5* | -5.0
CC1=Nc2ccc(C)cc2/C1=C/c1c(N)n2c(S(=O)(=O)C(C)C)nsc2nc1=O | · | 33.0* | · | -0.4 | · | 3.1 | 6.0
Cc1cccc(OCC(=O)Nc2ccc3c(c2)nc(CN2CCCCC2)n3C)c1 | -3.1 | 32.1* | -0.7 | 0.8 | -2.9 | -1.2 | -16.0
O=S(=O)(c1ccccc1)N1CCN(c2nnc(-c3ccccc3)c3ccccc23)CC1 | 0.0 | 29.6* | 0.9 | 0.8 | 0.4 | -0.1 | 12.0
CC(OC(=O)Cn1cnc2c1c(=O)n(C)c(=O)n2C)C(=O)NC(C)c1ccc(Cl)cc1Cl (centres undefined) | -1.8 | 35.7* | 0.1 | -4.5 | -1.3 | 12.3 | 11.9
CCN(CC)c1ccc(C2Nc3cccc4cccc(c34)N2)c(O)c1 | 9.6 | 32.6* | -0.3 | 0.5 | 4.8 | 3.2 | 29.1*
O=C1CN(C(=O)CSc2nc(-c3ccc(Cl)cc3)cs2)c2ccccc2N1 | 1.1 | 30.7* | 0.3 | 2.4 | 0.1 | -3.8 | -18.4
Cc1nc(-c2cccc(NC(=O)c3ccc(Cl)c(S(=O)(=O)N4CCCC4)c3)c2)cs1 | · | 31.4* | · | -1.3 | · | 4.4 | -12.4
COc1ccc(CC2(CO)CCN(Cc3ccncc3)CC2)cc1 | 3.7 | 1.7 | 0.3 | 0.9 | 1.1 | · | ·
COc1ccccc1CNC(=O)C(C)Sc1ccsc1[N+](=O)[O-] (centres undefined) | 1.1 | 29.9* | -0.1 | -0.9 | 0.7 | 0.0 | -5.2
CC(C)(C)OC(=O)NCCc1nnc(S(=O)(=O)Cc2ccc(Cl)cc2Cl)o1 | -5.9 | 31.0* | 5.9* | -1.5 | 2.4 | 4.0 | 37.8*
Cc1ccc2c(c1)c1c3n2CCN(C(=O)CCl)C3CCC1 (centres undefined) | 1.1 | 38.4* | -0.3 | 0.7 | 26.3 | 5.4 | 29.0*
Nc1nnc(-c2ccc(Cl)cc2Cl)s1 | -0.1 | 30.1* | -1.0 | -1.8 | 6.6 | 2.3 | 1.7
COc1cc(C(=O)NCC(=O)N/N=C\C(C)=C/c2ccccc2)cc(OC)c1OC | -3.6 | 30.5* | -0.3 | -0.3 | 3.3 | -1.3 | -4.3
SMILES | XBP1 UPR activ | MC4R antagonist | A1 inh | MC4R barr agon | UPR CHOP act | cAMP nonselect | MC4R cAMP antag
COc1ccccc1NC(=S)N1CCC(NC(=O)NC23CC4CC(CC(C4)C2)C3)CC1 | -7.0 | 34.3* | -1.1 | -0.1 | -1.0 | 0.0 | -11.7
COc1ccc(-n2nc3c(N4CCC(C(=O)NCc5ccccc5C)CC4)nnc(C)c3c2C)cc1 | -2.0 | 6.2 | 0.3 | 3.9 | 4.6 | · | ·
CCn1c2ccc(OC)cc2c2nc3ccccc3nc21 | 12.3 | · | 0.0 | · | -1.9 | · | ·
O=C(O)CNS(=O)(=O)c1ccc(C2CCCCC2)cc1 | -2.3 | 32.3* | -0.1 | 1.5 | 0.8 | 1.8 | 0.9
O=C(NCCc1csc(-c2ccccc2)n1)c1c(F)cccc1Cl | 3.8 | 30.8* | 0.7 | -2.2 | 0.8 | -2.0 | -0.3
C=CCn1c(SCC(=O)NCc2ccco2)nc2ccccc2c1=O | 0.3 | -2.8 | 0.7 | 0.2 | 0.7 | · | ·
CCCCN(C=O)c1c(CC)nc2c(OCc3ccc(C(F)(F)F)cc3)cccn12 | · | 1.1 | · | -1.6 | · | · | ·
O=C(OCc1c(F)cccc1Cl)c1cnc(Cl)c(Cl)c1 | 0.8 | 34.5* | 1.1 | -1.0 | 3.4 | 16.8* | 43.3*
CCCNC(=O)CSc1nnc(NC(=O)C2CC(=O)N(c3ccccc3OC)C2)s1 (centres undefined) | · | 13.7 | · | -1.1 | · | · | ·
Cc1cccc(-n2c(O)c(C=Nc3cc(O)ccc3C)c3ccccc3c2=O)n1 | 0.3 | 31.2* | 0.7 | 0.6 | 0.6 | 2.0 | -0.5
CCOC(=O)c1c(NC(=O)C(C)OC(=O)c2ccc(NC(=O)CC#N)cc2)sc2c1CCCC2 (centres undefined) | -0.9 | 16.3 | -0.5 | 1.5 | 2.9 | · | ·
O=C(COC(=O)CNC(=O)c1cccc(F)c1)NCCC1=CCCCC1 | 7.5 | 28.5* | 0.5 | -0.6 | 0.2 | 18.3* | 40.4*
CCC(Sc1nc2ccsc2c(=O)n1Cc1ccc(C(=O)O)cc1)C(=O)Nc1cc(Cl)ccc1C (centres undefined) | · | 36.7* | · | -1.7 | · | 0.7 | 2.5
CCOC(=O)c1ccc(N/C=C/C(=O)C(C)(C)C)cc1 | 3.9 | 30.5* | -0.2 | 2.0 | 4.0 | 0.3 | 0.1
CCOC(=O)c1c(C)cc2c(CO)n[nH]c(=O)c2c1C | · | 6.3 | · | 5.3 | · | · | ·
O=C1NC(=O)/C(=C\c2ccccc2OCc2ccccc2)S1 | -0.6 | 39.4* | 0.4 | -0.8 | -1.0 | -0.1 | 5.4
C/C(=N\NS(=O)(=O)c1ccc(C)cc1)c1cc2ccccc2oc1=O | 0.5 | 29.6* | 0.5 | 3.3 | 1.0 | 4.3 | 11.1

Screening data (PubChem BioAssay)
